Source: ChEMBL document CHEMBL3853320, “Discovery of Imidazoquinolines as a Novel Class of Potent, Selective, and in Vivo Efficacious Cancer Osaka Thyroid (COT) Kinase Inhibitors” (J Med Chem, 2016)
≈ marks a conversion by molar mass, not a printed value. Calls of active or inactive are those of the source. The calls are words filed in the database; no cut-off is given here.

Columns and labels:
[1] = Equilibrium solubility of the compound at pH 4 after 16 hrs by mass spectrometric analysis; format: physicochemical; conditions: buffer
[2] = Half life in wild type Sprague-Dawley rat liver S9 fraction at 1 uM in absence of NADPH by HPLC/MS analysis
[3] = Metabolic stability in bile-duct cannulated Sprague-Dawley rat assessed as parent compound remaining in liver at 3 mg/kg, iv measured over 8 hrs post dose; format: ADME, organism-based; conditions: read-out: Stability
Procedure, shortened: (§1)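 Bile-duct cannulated rats dosed in vivo. Parent and metabolites in each matrix were expressed as relative peak areas of the drug-related components detected, at the stated sampling time or collection period post dose.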

[4] = Clearance in wild type Sprague-Dawley rat at 1 mg/kg, iv or 3 mg/kg, po; format: ADME, organism-based; conditions: in vivo
Procedure, shortened: (§2)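 Pharmacokinetics in male Sprague–Dawley rats, n = 3 per group, after i.v. and p.o. dosing. AUC and Cmax are reported dose-normalized.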

[5] = Dose normalized AUC in wild type Sprague-Dawley rat at 1 mg/kg, iv; format: ADME, organism-based; conditions: in vivo; procedure, shortened: as §2
[6] = AUC (0 to 10.5 hrs) in MSU-induced beagle dog acute synovitis model at 15 mg/kg; format: ADME, organism-based, Canis lupus familiaris; parameters: time < 10.5 hr, dose 15 mg/kg; conditions: in vivo
Procedure, shortened: (§3)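 Dog uric acid-induced acute synovitis model. Groups were vehicle, the test article at 5 or 15 mg/kg, and meloxicam at 0.2 mg/kg as positive control. Exposure is reported as AUC over 0–10.5 h.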

[7] = Equilibrium solubility of the compound at pH 6.8 after 16 hrs by mass spectrometric analysis; format: physicochemical; conditions: buffer
[8] = Clearance in beagle dog at 0.1 mg/kg, iv or 0.3 mg/kg, po fasted 12 hrs prior to compound administration via cassette dosing and fed 2 hrs post dose; format: ADME, organism-based, Canis lupus familiaris; conditions: in vivo
Procedure, shortened: (§4)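 Pharmacokinetics in Beagle dogs, n = 3 per group, after i.v. and p.o. dosing. AUC and Cmax are reported dose-normalized.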

[9] = Oral bioavailability in beagle dog at 0.3 mg/kg fasted 12 hrs prior to compound administration via cassette dosing and fed 2 hrs post dose; format: ADME, organism-based, Canis lupus familiaris; conditions: in vivo
Procedure, shortened: (§5)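 Beagle dogs, n = 3 per group, dosed i.v. and orally. PK parameters were derived from blood/plasma profiles, with exposure values dose-normalized.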

[10] = Octanol-water partition coefficient, log P of the compound by shake-flask method; format: physicochemical
Canis familiaris = test: Antiinflammatory activity in MSU-induced beagle dog acute synovitis model assessed as prevention of inflammation-driven lameness at 15 mg/kg, administered once a week 3 hrs post MSU injection measured after 6 hrs post last dose; format: functional, organism-based; conditions: Canis lupus familiaris
Procedure, shortened: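 Lameness was induced in dogs by uric acid injection into the joint. Treatment was vehicle, test article at 5 or 15 mg/kg, or meloxicam 0.2 mg/kg. Vertical peak force of the affected limb was measured on a force plate while trotting. The read-out was the time after treatment for that force to recover to 60% of the value measured before lameness.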

[11] = Metabolic stability in bile-duct cannulated Sprague-Dawley rat assessed as parent compound remaining in kidney at 3 mg/kg, iv measured over 8 hrs post dose; format: ADME, organism-based; conditions: read-out: Stability; procedure, shortened: as §1
[12] = biological target: T1, Mitogen-activated protein kinase kinase kinase 8 (Homo sapiens, UniProt P41279); test: Inhibition of COT in LPS-stimulated human PBMC assessed as reduction in TNFalpha release incubated for 1 hr followed by stimulation with LPS for 4 hrs by HTRF assay
Procedure, shortened: (§6)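 Primary human PBMCs were stimulated with LPS. Read-outs were pERK, TNFα release, or p65 phosphorylation, each reported as IC50.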

[13] = Antiinflammatory activity in human PBMC assessed as inhibition of uric acid induced-IL-1beta formation stimulated with MSU crystals after 3 hrs in presence of ATP; format: functional, cell-based
[14] = Mean residence time in wild type Sprague-Dawley rat at 1 mg/kg, iv or 3 mg/kg, po; format: ADME, organism-based; conditions: in vivo; procedure, shortened: as §2
[15] = Dose normalized AUC in wild type Sprague-Dawley rat at 3 mg/kg, po; format: ADME, organism-based; conditions: in vivo; procedure, shortened: as §2
[16] = Oral bioavailability in wild type Sprague-Dawley rat at 3 mg/kg; format: ADME, organism-based; conditions: in vivo
Procedure, shortened: (§7)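 Male wild-type Sprague–Dawley rats, n = 3 per group, housed under Swiss animal-welfare conditions (12 h light/dark, 22−24 °C). Each group received separate i.v. and oral doses, with plasma profiles used for PK parameters.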

[17] = AUC (0 to 10.5 hrs) in MSU-induced beagle dog acute synovitis model at 5 mg/kg; format: ADME, organism-based, Canis lupus familiaris; parameters: time < 10.5 hr, dose 5 mg/kg; conditions: in vivo; procedure, shortened: as §3
[18] = Half life in wild type Sprague-Dawley rat liver microsomes at 5 uM preincubated for 3 mins followed by NADPH addition measured after 1 hr by HPLC/MS analysis; format: ADME
[19] = Dose normalized Cmax in beagle dog at 0.1 mg/kg, iv or 0.3 mg/kg, po fasted 12 hrs prior to compound administration via cassette dosing and fed 2 hrs post dose; format: ADME, organism-based, Canis lupus familiaris; conditions: in vivo; procedure, shortened: as §4
[20] = Dose normalized Cmax in wild type Sprague-Dawley rat at 1 mg/kg, iv or 3 mg/kg, po; format: ADME, organism-based; conditions: in vivo; procedure, shortened: as §2
[21] = Half life in beagle dog liver microsomes at 5 uM preincubated for 3 mins followed by NADPH addition measured after 1 hr by HPLC/MS analysis; format: ADME, Canis lupus familiaris
[22] = Tmax in wild type Sprague-Dawley rat at 1 mg/kg, iv or 3 mg/kg, po; format: ADME, organism-based; conditions: in vivo; procedure, shortened: as §7
[23] = Terminal elimination half life in beagle dog at 0.1 mg/kg, iv or 0.3 mg/kg, po fasted 12 hrs prior to compound administration via cassette dosing and fed 2 hrs post dose; format: ADME, organism-based, Canis lupus familiaris; conditions: in vivo, read-out: beta t1/2 (converted); procedure, shortened: as §5
[24] = biological target: T1, Mitogen-activated protein kinase kinase kinase 8; test: Inhibition of COT in LPS-stimulated human PBMC assessed as reduction in ERK1/2 phosphorylation incubated for 60 mins followed by LPS stimulation for 12 mins by flow cytometric analysis; procedure, shortened: as §6
[25] = biological target: T1, Mitogen-activated protein kinase kinase kinase 8; test: Inhibition of human COT (66 to 395 residues) expressed in Sf21 cells using 5-Fluo-Ahx-AGAGSGQLIDSNleANSFVGTR-NH2 as substrate after 60 mins by caliper microfluidic mobility shift assay
[26] = Terminal elimination half life in wild type Sprague-Dawley rat at 1 mg/kg, iv or 3 mg/kg, po; format: ADME, organism-based; conditions: in vivo, read-out: beta t1/2 (converted); procedure, shortened: as §7
[27] = Dose normalized AUC in beagle dog at 0.3 mg/kg, po fasted 12 hrs prior to compound administration via cassette dosing and fed 2 hrs post dose; format: ADME, organism-based, Canis lupus familiaris; conditions: in vivo; procedure, shortened: as §4
[28] = biological target: T1, Mitogen-activated protein kinase kinase kinase 8; test: Inhibition of COT in LPS-stimulated human whole blood assessed as reduction in TNFalpha release incubated for 30 mins followed by stimulation with LPS for 3 hrs by HTRF assay; format: tissue-based
Procedure, shortened: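 Human whole blood was stimulated with LPS, and TNFα release was measured as IC50.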

[29] = Protein binding in human plasma at 5 uM after 4 hrs by rapid equilibrium dialysis method; format: ADME, cell-free; conditions: read-out: PPB (converted)
[30] = Mean residence time in beagle dog at 0.1 mg/kg, iv or 0.3 mg/kg, po fasted 12 hrs prior to compound administration via cassette dosing and fed 2 hrs post dose; format: ADME, organism-based, Canis lupus familiaris; conditions: in vivo; procedure, shortened: as §4
[31] = Dose normalized AUC in beagle dog at 0.1 mg/kg, iv fasted 12 hrs prior to compound administration via cassette dosing and fed 2 hrs post dose; format: ADME, organism-based, Canis lupus familiaris; conditions: in vivo; procedure, shortened: as §4
[32] = Half life in beagle dog liver S9 fraction at 1 uM in absence of NADPH by HPLC/MS analysis
[33] = Drug metabolism in Sprague-Dawley rat liver S9 fraction assessed as 1-(2-(1-morpholinopropan-2-ylamino)benzo[d]thiazol-6-yl)-8-(pyridin-4-yl)-1H-imidazo[4,5-c][1,7]naphthyridin-4(5H)-one metabolite formation in presence of aldehyde oxidase inhibitor raloxifene at 10 uM; format: ADME, subcellular; conditions: s9, 10 µM
Procedure, shortened: (§8)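 M1 formation was measured in liver S9 incubations with no NADPH added, in the presence of the aldehyde oxidase inhibitor raloxifene. The rat S9 fraction received 10 μM raloxifene. The human S9 fraction was tested at two raloxifene concentrations.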

[34] = Drug metabolism in human liver S9 fraction assessed as 1-(2-(1-morpholinopropan-2-ylamino)benzo[d]thiazol-6-yl)-8-(pyridin-4-yl)-1H-imidazo[4,5-c][1,7]naphthyridin-4(5H)-one metabolite formation in presence of aldehyde oxidase inhibitor raloxifene; format: ADME, subcellular; procedure, shortened: as §8
[35] = Equilibrium solubility of the compound at pH 1 after 16 hrs by mass spectrometric analysis; format: physicochemical; conditions: buffer, pH 1, 16 h

T1 sequence (P41279 whole entry): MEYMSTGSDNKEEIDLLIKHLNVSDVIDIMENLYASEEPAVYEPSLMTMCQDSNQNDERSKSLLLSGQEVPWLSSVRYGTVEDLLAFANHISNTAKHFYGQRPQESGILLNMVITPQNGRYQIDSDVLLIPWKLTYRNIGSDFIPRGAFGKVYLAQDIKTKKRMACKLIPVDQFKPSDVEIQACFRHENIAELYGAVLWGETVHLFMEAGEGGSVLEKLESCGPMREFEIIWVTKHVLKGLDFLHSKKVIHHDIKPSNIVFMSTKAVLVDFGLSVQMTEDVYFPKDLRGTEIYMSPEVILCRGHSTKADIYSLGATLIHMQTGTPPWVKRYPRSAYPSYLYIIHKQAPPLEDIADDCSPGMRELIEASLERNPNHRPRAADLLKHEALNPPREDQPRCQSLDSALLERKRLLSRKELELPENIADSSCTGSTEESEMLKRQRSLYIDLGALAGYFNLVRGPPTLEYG

CC(CN1CCOCC1)Nc1ccc2cc(-n3cnc4cnc5cnc(-c6ccncc6)cc5c43)ccc2n1 (racemic)
solubility thermodynamic at 16 h [1]: > 1000 µM
half-life at 1 µM [2]: < 5 min
remaining at 8 h [3]: 28%
clearance [4]: 277 mL/min/kg
AUC/dose [5]: 119 nmol·h
AUC [6]: 4575 nmol·h
solubility thermodynamic at 16 h [7]: 136 µM (≈ 70.3 µg/mL)
clearance [8]: 25 mL/min/kg
bioavailability [9]: 61%
logP [10]: 3.3
Activity (Canis familiaris): Active
remaining at 8 h [11]: 22%
IC50 [12]: 60 nM
IC50 [13]: 200 nM
MRT [14]: 1.2 h
AUC/dose [15]: 31 nmol·h
bioavailability [16]: 26%
AUC [17]: 2057 nmol·h
half-life at 5 µM [18]: 3 min
Cmax/dose [19]: 61 nM
Cmax/dose [20]: 12 nM
half-life at 5 µM [21]: 0.167 h
Tmax [22]: 0.3 h
half-life [23]: 3.2 h
IC50 [24]: 60 nM
IC50 [25]: 6 nM
half-life [26]: 2.1 h
AUC/dose [27]: 957 nmol·h
IC50 [28]: 200 nM
fraction unbound at 4 h, 5 µM [29]: 0.03
MRT [30]: 2.4 h
AUC/dose [31]: 1570 nmol·h
half-life at 1 µM [32]: > 2 h

O=C(c1ccc(OCCN2CCCCC2)cc1)c1c(-c2ccc(O)cc2)sc2cc(O)ccc12 [RALOXIFENE]
Drug metabolism [33]: Metabolite_Detected
Drug metabolism [34]: Metabolite_Notdetected

c1ccc(-c2cc3c(cn2)ncc2ncn(-c4ccc5nc(NCCN6CCOCC6)sc5c4)c23)cc1
solubility thermodynamic at 16 h [1]: > 1000 µM
solubility thermodynamic at 16 h [7]: < 4 µM
logP [10]: 4.6
solubility [35]: Soluble
IC50 [12]: 270 nM
IC50 [24]: 280 nM
IC50 [25]: 16 nM
IC50 [28]: 2500 nM
fraction unbound at 4 h, 5 µM [29]: < 0.01
